In ChEMBL document CHEMBL4219039, “Group-Based Optimization of Potent and Cell-Active Inhibitors of the von Hippel-Lindau (VHL) E3 Ubiquitin Ligase: Structure-Activity Relationships Leading to the Chemical Probe …” (J Med Chem, 2018):
Calls of active or inactive are those of the source. The calls are words filed in the database; no cut-off is given here.

How the values were obtained:
[1] = biological target: T1, Von Hippel-Lindau disease tumor suppressor/Elongin B/Elongin C (Homo sapiens) (UniProt P40337+Q15370+Q15369); assay: Inhibition of VBC in human HeLa cells assessed as HIF-1alpha stabilization by measuring HIF-1alpha protein levels at 50 uM after 2 hrs by Western blot analysis; type: cell-based; design: scale not given: the % may be the effect or the level left
How it was run: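 HeLa (ATCC) grown in DMEM with 10% FBS, L-glutamine and penicillin/streptomycin at 37 °C; mycoplasma-tested. Treated 2 h in fresh medium, 1% DMSO as vehicle control. Lysed in RIPA buffer with protease inhibitors, SDS-PAGE, nitrocellulose blot. Anti-HIF-1α probed with β-actin as loading control, IRDye 800CW secondary for detection. Levels normalized to a reference VHL inhibitor.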

[2] = biological target: T2, Von Hippel-Lindau disease tumor suppressor/Elongin B/Elongin C (Homo sapiens, UniProt P40337); assay: Displacement of FAM-labeled HIF-1alpha peptide from VBC (unknown origin) by fluorescence polarization assay
[3] = Half life in plasma (unknown origin) at pH 7.4 at 50 uM up to 180 mins by UPLC-MS/MS analysis; type: ADME, cell-free
How it was run: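 Compound at 50 μM incubated at 37 °C in prewarmed plasma buffered to pH 7.4 (70:30 plasma to buffer). Aliquots were taken at 0, 30, 60, 120 and 180 min and quenched in acetonitrile with donepezil internal standard. Samples were centrifuged and analysed by UPLC-MS/MS. The rate constant was fitted as exponential decay of the compound/internal standard peak-area ratio.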

[4] = Passive permeability of the compound in pH 7.4 PBS at 10 uM after 5 hrs by UPLC-MS/MS method based PAMPA; type: ADME; settings: pH 7.4, 5 h
How it was run: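 Precoated PAMPA plate with lipid–oil–lipid trilayer filter. Compound at 10 μM in PBS pH 7.4 (≤5% DMSO) in the donor well, PBS in the acceptor well. Held 5 h at room temperature; both compartments quantified by UPLC-MS/MS. Pe calculated from peak areas; data accepted only if recovery exceeded 70%. Propranolol as control.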

[5] = biological target: T2, Von Hippel-Lindau disease tumor suppressor/Elongin B/Elongin C
[6] = biological target: T1, Von Hippel-Lindau disease tumor suppressor/Elongin B/Elongin C (Homo sapiens); assay: Binding affinity to VBC (unknown origin) assessed as dissociation rate constant at 50 uM after 160 secs at 20 degC by surface plasmon resonance assay; type: protein-complex assay
How it was run: (§1)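 SPR on a Biacore T100 at 10 and 20 °C against VBC complex. Ligand stock 50 μM in DMSO, 2-fold serial dilutions in SPR buffer (20 mM HEPES, 150 mM NaCl, 1 mM DTT, 0.005% Tween P20, pH 7.0). Kd taken as koff/kon.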

[7] = biological target: T1, Von Hippel-Lindau disease tumor suppressor/Elongin B/Elongin C (Homo sapiens); assay: Binding affinity to VBC (unknown origin) assessed as association rate constant at 50 uM after 60 secs at 10 degC by surface plasmon resonance assay; type: protein-complex assay; how it was run: as §1
[8] = biological target: T1, Von Hippel-Lindau disease tumor suppressor/Elongin B/Elongin C (Homo sapiens)
[9] = biological target: T2, Von Hippel-Lindau disease tumor suppressor/Elongin B/Elongin C; remark: listed apart in the source
[10] = Chromatographic hydrophobicity index, log D of the compound at pH 7.4 by HPLC analysis; type: physicochemical; settings: buffer
How it was run: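 DMSO stocks (10 mM) diluted to 0.25 mM in 50:50 acetonitrile:water. Run on C18 HPLC at 20 °C, 1 mL/min. Mobile phase 10 mM ammonium acetate pH 7.4 with an acetonitrile gradient. Retention times calibrated against a standard mix of eleven reference compounds, then converted to CHIlogD.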

[11] = biological target: T1, Von Hippel-Lindau disease tumor suppressor/Elongin B/Elongin C (Homo sapiens); assay: Binding affinity to VBC (unknown origin) assessed as dissociation rate constant at 50 uM after 160 secs at 10 degC by surface plasmon resonance assay; type: protein-complex assay; how it was run: as §1
[12] = biological target: T2, Von Hippel-Lindau disease tumor suppressor/Elongin B/Elongin C; remark: listed apart in the source
[13] = Intrinsic clearance in CD1 mouse liver microsomes at 0.5 uM up to 30 mins by UPLC-MS/MS analysis; type: ADME, microsome; settings: 0.5 h
How it was run: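 Compound at 0.5 μM with female CD1 mouse liver microsomes (0.5 mg/mL) in 50 mM potassium phosphate pH 7.4, started with excess NADPH. Samples quenched in acetonitrile at 0, 3, 6, 9, 15 and 30 min; UPLC-MS/MS against internal standard. Decay rate constant converted to CLi assuming 52.5 mg microsomal protein/g liver. Verapamil as assay control.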

[14] = biological target: T1, Von Hippel-Lindau disease tumor suppressor/Elongin B/Elongin C (Homo sapiens); assay: Binding affinity to VBC (unknown origin) assessed as association rate constant at 50 uM after 60 secs at 20 degC by surface plasmon resonance assay; type: protein-complex assay; how it was run: as §1
HeLa [15] = assay: Antiproliferative activity against human HeLa cells assessed as reduction in cell proliferation at 150 uM incubated for 24 to 72 hrs by haemocytometry; type: cell-based
HeLa [16] = assay: Antiproliferative activity against human HeLa cells assessed as reduction in colony formation at 150 uM incubated for 24 hrs by crystal violet staining based assay; type: cell-based
How it was run: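 HeLa cells, 500–2000 per well, seeded one day before exposure to 150 μM compound; 1% DMSO as vehicle control. Medium replaced after 24 h treatment, then grown a further week. Stained with 0.005% crystal violet in 25% methanol for 10 min at room temperature. Colonies counted on scanned plates.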

[17] = biological target: T1, Von Hippel-Lindau disease tumor suppressor/Elongin B/Elongin C (Homo sapiens); remark: listed apart in the source
[18] = biological target: T1, Von Hippel-Lindau disease tumor suppressor/Elongin B/Elongin C (Homo sapiens); assay: Inhibition of VBC in human HeLa cells expressing HRE-luciferase reporter gene assessed as reduction in HIF transcriptional activity at 1 to 250 uM after 24 hrs by luciferase reporter gene assay; type: cell-based

T1 sequence (P40337 whole entry, looked up): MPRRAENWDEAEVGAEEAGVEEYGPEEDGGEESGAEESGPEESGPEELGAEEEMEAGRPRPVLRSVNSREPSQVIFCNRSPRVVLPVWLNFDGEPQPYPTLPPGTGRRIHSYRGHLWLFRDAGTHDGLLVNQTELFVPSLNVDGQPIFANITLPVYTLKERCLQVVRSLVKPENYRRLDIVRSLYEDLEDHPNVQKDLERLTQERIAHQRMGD
T1 sequence (Q15369 whole entry, looked up): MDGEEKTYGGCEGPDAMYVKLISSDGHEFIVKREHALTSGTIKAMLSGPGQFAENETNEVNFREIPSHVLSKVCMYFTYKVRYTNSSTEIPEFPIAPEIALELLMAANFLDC
T1 sequence (Q15370 whole entry, looked up): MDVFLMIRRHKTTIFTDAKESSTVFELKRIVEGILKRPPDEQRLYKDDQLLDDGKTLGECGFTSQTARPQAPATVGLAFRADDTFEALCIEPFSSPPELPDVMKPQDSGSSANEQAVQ
T2 sequence (P40337 whole entry, looked up): as the sequence (P40337 whole entry, looked up) above

SMILES	Activity [1] [%]	Kd [2] [nM]	permeability [4] [×10⁻⁶ cm/s]	chromatographic logD [10]	also measured
Cc1ncsc1-c1ccc(CNC(=O)[C@@H]2C[C@@H](O)CN2C(=O)[C@@H](NC(=O)C2(F)CC2)C(C)O)cc1 (single isomer, unassigned)	46	370			
Cc1ncsc1-c1ccc(CNC(=O)[C@@H]2C[C@@H](O)CN2C(=O)[C@@H](NC(=O)CC(C)(C)C)C(C)(C)C)cc1	65	450			
Cc1ncsc1-c1ccc(CNC(=O)[C@@H]2C[C@@H](O)CN2C(=O)[C@@H](NC(=O)C2CCC2)C(C)(C)C)cc1	138	250	1.16	1.3	half-life at 50 µM [3]: > 3 h; Kd [5]: 271 nM; K [6]: 0.256 s⁻¹; K [7]: 5.17 ×10⁵ /M/s; T1/2 [8]: 4.95 s; Kd [9]: 210 nM; K [11]: 0.14 s⁻¹; Kd [12]: 233 nM; intrinsic clearance (CLint) [13]: 3 mL/min/g; K [14]: 1.1 ×10⁶ /M/s
Cc1ncsc1-c1ccc(CNC(=O)[C@@H]2C[C@@H](O)CN2C(=O)[C@@H](NC(=O)C(C)(C)F)C(C)(C)C)cc1	19	770			
CC(=O)N1CC(C(=O)N[C@H](C(=O)N2C[C@H](O)C[C@H]2C(=O)NCc2ccc(-c3scnc3C)cc2)C(C)(C)C)C1	12	4900			
CC(=O)NC1(C(=O)N[C@H](C(=O)N2C[C@H](O)C[C@H]2C(=O)NCc2ccc(-c3scnc3C)cc2)C(C)(C)C)CC1	20	300	0.01	0.61	Kd [9]: 138 nM
Cc1ncsc1-c1ccc(CNC(=O)[C@@H]2C[C@@H](O)CN2C(=O)[C@@H](NC(=O)OC(C)(C)C)C(C)(C)C)cc1	12	6500			
Cc1ncsc1-c1ccc(CNC(=O)[C@@H]2C[C@H](O)CN2C(=O)[C@@H](NC(=O)C2(F)CC2)C(C)(C)C)cc1					Activity (HeLa [15]): Toxic; Activity (HeLa [16]): Toxic
Cc1ncsc1-c1ccc(CNC(=O)[C@@H]2C[C@@H](O)CN2C(=O)[C@@H](NC(=O)CO)C(C)(C)C)cc1	16	200	0.01	0.65	Kd [9]: 105 nM
Cc1ncsc1-c1ccc(CNC(=O)[C@@H]2C[C@@H](O)CN2C(=O)[C@@H](NC(=O)C2CC(=O)C2)C(C)(C)C)cc1	28	500			
Cc1ncsc1-c1ccc(CNC(=O)[C@@H]2C[C@@H](O)CN2C(=O)[C@@H](NC(=O)C(F)(F)F)C(C)(C)C)cc1	95	270			
Cc1ncsc1-c1ccc(CNC(=O)[C@@H]2C[C@@H](O)CN2C(=O)[C@@H](NC(=O)C2(F)CC2)C(C)(C)C)cc1	175		2.71	1.63	half-life at 50 µM [3]: > 3 h; T1/2 [17]: 7.07 s; inhibition [18]: Active; K [6]: 0.098 s⁻¹; K [7]: 2.4 ×10⁶ /M/s; T1/2 [8]: 11.9 s; Activity (HeLa [15]): Toxic; K [11]: 0.058 s⁻¹; Activity (HeLa [16]): Toxic; intrinsic clearance (CLint) [13]: 2.9 mL/min/g
Cc1ncsc1-c1ccc(CNC(=O)[C@@H]2C[C@@H](O)CN2C(=O)[C@@H](NC(=O)C2(C#N)CC2)C(C)(C)C)cc1	190		1.94	1.4	half-life at 50 µM [3]: > 3 h; Activity (HeLa [15]): Non-Toxic; Activity (HeLa [16]): Non-Toxic; intrinsic clearance (CLint) [13]: 3.1 mL/min/g
Cc1ncsc1-c1ccc(CNC(=O)[C@@H]2C[C@@H](O)CN2C(=O)[C@@H](NC(=O)C(Cl)(Cl)Cl)C(C)(C)C)cc1	89	200			
Cc1ncsc1-c1ccc(CNC(=O)[C@@H]2C[C@H](O)CN2C(=O)[C@@H](NC(=O)C2(C#N)CC2)C(C)(C)C)cc1					Activity (HeLa [15]): Non-Toxic; Activity (HeLa [16]): Non-Toxic
CC(=O)C1(C(=O)N[C@H](C(=O)N2C[C@H](O)C[C@H]2C(=O)NCc2ccc(-c3scnc3C)cc2)C(C)(C)C)CC1	156	170	1.5	1.34	half-life at 50 µM [3]: > 3 h; T1/2 [17]: 4.1 s; Kd [5]: 115 nM; K [6]: 0.169 s⁻¹; K [7]: 6 ×10⁵ /M/s; T1/2 [8]: 10 s; Kd [9]: 106 nM; K [11]: 0.069 s⁻¹; Kd [12]: 97 nM; intrinsic clearance (CLint) [13]: 2.5 mL/min/g; K [14]: 8.2 ×10⁵ /M/s
Cc1ncsc1-c1ccc(CNC(=O)[C@@H]2C[C@@H](O)CN2C(=O)[C@@H](NC(=O)C2CC2)C(C)(C)C)cc1	105	170	0.61	1.14	Kd [9]: 132 nM
Cc1ncsc1-c1ccc(CNC(=O)[C@@H]2C[C@@H](O)CN2C(=O)[C@@H](NC(=O)C2COC2)C(C)(C)C)cc1	34	320	0.03	0.71	Kd [9]: 230 nM
CCC(=O)N[C@H](C(=O)N1C[C@H](O)C[C@H]1C(=O)NCc1ccc(-c2scnc2C)cc1)C(C)(C)C	98				
Cc1ncsc1-c1ccc(CNC(=O)[C@@H]2C[C@@H](O)CN2C(=O)[C@@H](N2CCCC2=O)C(C)(C)C)cc1	33	1400			
CC(=O)N[C@@H](C)C(=O)N1C[C@H](O)C[C@H]1C(=O)NCc1ccc(-c2scnc2C)cc1	12				
CC(=O)N(C)[C@H](C(=O)N1C[C@H](O)C[C@H]1C(=O)NCc1ccc(-c2scnc2C)cc1)C(C)(C)C	26				
CC(=O)N[C@H](C(=O)N1C[C@H](O)C[C@H]1C(=O)NCc1ccc(-c2scnc2C)cc1)C(C)(C)C	100		0.12	0.9	half-life at 50 µM [3]: > 3 h; intrinsic clearance (CLint) [13]: 0.7 mL/min/g
